Screening results as filed in PubChem.
KCNK3 block = human KCNK3 channel inhibitors, primary screen, CHO cells, FluxOR thallium flux, B-score; FluxOR fluorescence; stronger effect = lower value; B-score at 10 µM; 0.84% of 340,000 active; AID 602410, 2012;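 active means B-score under library mean minus 4 SD, starting fluorescence ratio at most library mean plus 5 SD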;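 further: more negative B-score means stronger inhibition of thallium flux through KCNK3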
Target sequence (O14649 whole entry, looked up): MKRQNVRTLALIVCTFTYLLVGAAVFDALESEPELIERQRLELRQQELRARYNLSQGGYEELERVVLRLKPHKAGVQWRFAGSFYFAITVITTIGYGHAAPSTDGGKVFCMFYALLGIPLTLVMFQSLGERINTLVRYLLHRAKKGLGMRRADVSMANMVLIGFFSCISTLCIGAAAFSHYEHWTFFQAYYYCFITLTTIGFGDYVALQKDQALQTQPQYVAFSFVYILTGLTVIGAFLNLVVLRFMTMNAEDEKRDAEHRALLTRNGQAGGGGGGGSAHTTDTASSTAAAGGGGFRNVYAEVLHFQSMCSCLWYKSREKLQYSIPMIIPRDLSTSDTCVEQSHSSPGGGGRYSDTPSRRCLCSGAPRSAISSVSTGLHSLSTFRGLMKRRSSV
KCNK9 inh = KCNK9 potassium channel inhibitors, primary screen, HEK293 cells, thallium flux | Potassium channel subfamily K member 9 (Homo sapiens), Q9NPC2 | 1.2% of 310,000 active | FluxOR thallium flux fluorescence; stronger effect = lower value | B-score at 10 µM;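 active means ratio B-score over 3 SD below the library mean, with starting fluorescence within 5 SD of its mean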;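 further: negative B-score means less thallium flux so channel inhibition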
Target sequence (Q9NPC2 whole entry, looked up): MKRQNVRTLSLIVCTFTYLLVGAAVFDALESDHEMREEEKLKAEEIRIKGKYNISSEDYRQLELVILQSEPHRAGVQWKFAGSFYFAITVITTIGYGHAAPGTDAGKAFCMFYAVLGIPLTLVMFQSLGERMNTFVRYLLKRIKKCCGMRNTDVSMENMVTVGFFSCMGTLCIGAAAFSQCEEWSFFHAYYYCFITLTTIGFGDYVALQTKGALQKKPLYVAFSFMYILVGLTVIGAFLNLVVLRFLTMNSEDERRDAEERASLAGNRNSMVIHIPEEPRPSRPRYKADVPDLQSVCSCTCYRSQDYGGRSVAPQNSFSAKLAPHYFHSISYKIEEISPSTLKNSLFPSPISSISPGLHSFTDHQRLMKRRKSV
KCNQ1 pot = potentiators or activators of KCNQ1 channel, primary screen, cell-based, thallium flux, high-throughput; B-score at 10 µM; CHO-K1 KCNQ1, thallium flux FluxOR fluorescence; stronger effect = higher value; 0.35% of 310,000 active;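 active means fluorescence ratio B-score, a plate-corrected score, at least three library SD, with initial intensity B-score within 5 SD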
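Doses: Single concentration per compound, DMSO matched to controls | Test system: KCNQ1-transfected CHO-K1 cells | Timing: 90 min dye loading and 20 min compound exposure, both at room temperature | Measured by: Kinetic FluxOR thallium fluorescence, 10-s 1-Hz baseline, 110-s post-stimulus read | Medium: Assay buffer with matched DMSO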
hERG protect = hERG rescue from dofetilide block, primary screen, cell-based, CHO-hERG, FluxOR thallium flux, dofetilide IC70 | activation (rescue from dofetilide block), less the hit threshold, % at 10 µM | 0.51% of 310,000 active | dofetilide IC70 present | AID 1511, 2009 | Voltage-gated inwardly rectifying potassium channel KCNH2 (Homo sapiens), Q12809;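 active means activation above the mean of controls blocked by dofetilide plus 5 SD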;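 further: thallium influx through hERG after potassium depolarization seen as dye fluorescence rise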
Kir21 block = inhibitors of mouse Kir2.1 inward-rectifier potassium channel. HEK293-Kir2.1, FluxOR thallium flux fluorescence; stronger effect = lower value. B-score at 10 µM. 0.85% of 310,000 active. AID 1672, 2009;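 active means fluorescence ratio B-score at or below minus 3 SD of library scores, with starting-brightness B-score within 2 SD, cut at about -4.2 in these data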;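 further: channel flux triggered by added potassium and thallium sulfate stimulus; B-score of peak minus minimum fluorescence over baseline after thallium stimulus; more negative B-score means stronger Kir2.1 block with less thallium influx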
KCNQ1 block = inhibitors of human KCNQ1 channel, primary screen, cell-based, thallium flux, high-throughput. Potassium voltage-gated channel subfamily KQT member 1 (Homo sapiens), P51787. CHO-K1 KCNQ1, FluxOR thallium flux fluorescence; stronger effect = higher value. B-score at 10 µM. 1.3% of 310,000 active;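 active means compounds whose thallium flux B-score, printed positive for inhibition, exceeds three library SD while starting fluorescence stays within three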;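 further: channel opened by potassium depolarization with thallium stimulus after 20 min compound exposure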
KCNK9 block conf = KCNK9 potassium channel inhibitors, confirmation, HEK293 cells, thallium flux, duplicate; FluxOR thallium flux fluorescence; 43% of 4,900 active; shares compounds with KCNK9 inh; AID 492992, 2010; inhibition, % at 10 µM;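 active means thallium signal inhibited by more than 5 SD of the compound-free buffer control wells, on both duplicate plates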
Kir2-1 spec = mouse Kir2.1 channel inhibition, confirmation, selectivity assay for KCNK9 modulator project, cell-based, HEK293, thallium flux | shares compounds with KCNK9 inh | Kir2.1 cells, FluxOR thallium flux fluorescence | 4% of 4,900 active | inhibition, % at 10 µM;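 active means thallium signal drop more than 5 SD beyond the mean of the no-compound control wells, seen in both duplicate plates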;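 further: signal is fluorescence rise after thallium addition divided by baseline fluorescence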
KCNK9 uninduced = thallium flux in non-induced HEK293 cells, confirmation, counter-screen for KCNK9 inhibitor project, cell-based, second counter screen, non-induced KCNK9-HEK293 | shares compounds with KCNK9 inh | FluxOR thallium flux | inhibition, % at 10 µM | 40% of 4,900 active | AID 492997, 2010;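 active means thallium signal drop beyond 5 SD of the untreated control mean, on both duplicate plates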
Of the large screens only hits and unclear results are named; the others gave an inactive call (follow-up assays come after a bar, where shown). Shown are actives, neighbours in structure and some others; about 3.7% of the full set was active somewhere.

Cc1ccc(SCCCn2cnc3ccccc3c2=O)cc1	none | KCNK9 block conf inactive | Kir2-1 spec inactive | KCNK9 uninduced inactive
CCOC(=O)c1ccc(-n2c(C)nc3c(cnn3-c3ccccc3Cl)c2=O)cc1	none | KCNK9 block conf inactive | Kir2-1 spec inactive | KCNK9 uninduced inactive
CC(C(=O)N1c2ccccc2CCc2ccccc21)n1nnc(-c2ccc(N(C)C)cc2)n1 (stereo not drawn)	none
O=C(NC(CO)(CO)CO)[C@@H]1CCCN1S(=O)(=O)c1cccc2cccnc12	none (no result: KCNK9 inh, KCNQ1 pot, hERG protect, Kir21 block, KCNQ1 block)
CCn1c(=O)c(CCC(=O)N2CCOCC2)c(C)c2c(C)nn(-c3ccccc3)c21	none | KCNK9 block conf inactive | Kir2-1 spec inactive | KCNK9 uninduced inactive
C=CCNC(=O)c1c(CSc2ccc(Cl)cc2)noc1C(=O)NCc1ccccc1	none | KCNK9 block conf inactive | Kir2-1 spec inactive | KCNK9 uninduced inactive
CCCS(=O)(=O)N1CCN=C1SCc1cccc2ccccc12	none | KCNK9 block conf inactive | Kir2-1 spec inactive | KCNK9 uninduced inactive
Cc1ccc(NC(=O)CN2C(=O)c3ccccc3S2(=O)=O)c(C)c1	none
CSc1nnc(C)c(/C=C/Nc2ccc(F)cc2F)n1	none
O=C(c1ccccc1)c1nn(-c2ccccc2)c2nnc(Cc3ccccc3)c(=O)n12	none | KCNK9 block conf inactive | Kir2-1 spec inactive | KCNK9 uninduced inactive
Cc1cccc(CSCCNC(=O)c2ccc(N(C)S(=O)(=O)c3ccccc3)cc2)c1	KCNQ1 block 7 | KCNK9 block conf inactive | Kir2-1 spec inactive | KCNK9 uninduced inactive
CC(C(=O)NC1C=CS(=O)(=O)C1)N1C(=O)/C(=C/c2cccc(Cl)c2)SC1=S (stereo not drawn)	none | KCNK9 block conf inactive | Kir2-1 spec inactive | KCNK9 uninduced inactive
Cc1ccc(-n2c(=O)c3cc4c(=O)n(-c5ccc(C)c(C)c5)c(=O)c4c(C(=O)c4ccc(C(=O)O)cc4)c3c2=O)cc1C	none
C/C(=N/N1CCN(Cc2cccc3ccccc23)CC1)c1ccco1	none | KCNK9 block conf inactive | Kir2-1 spec inactive | KCNK9 uninduced inactive
CCN(CC)S(=O)(=O)c1cccc(NC(=O)CCSc2ccc(Cl)cc2)c1	none | KCNK9 block conf inactive | Kir2-1 spec inactive | KCNK9 uninduced inactive
COc1ccc(OC)c2nc(-c3ccncc3)ccc12	none
O=C(NCc1ccco1)c1ccc2c(c1)N(Cc1ccccc1)C(=O)CS2	none | KCNK9 block conf inactive | Kir2-1 spec inactive | KCNK9 uninduced inactive
O=S(=O)(c1ccccc1)N1N=C(c2cccs2)CC1c1ccc(Br)cc1 (stereo not drawn)	KCNK9 inh -13.4 | KCNK9 block conf 37.0% | Kir2-1 spec inactive | KCNK9 uninduced 44.5%
O=C(O)C1Nc2ccc(Br)cc2C2C=CCC12 (stereo not drawn)	none
CCCN(CCC)c1ccc(CC(=O)NC(C)Cc2ccccc2)cc1 (stereo not drawn)	none | KCNK9 block conf inactive | Kir2-1 spec inactive | KCNK9 uninduced inactive
Cc1ccc(NC2CCCN(C(=O)C3CCCC3)C2)cc1C (stereo not drawn)	none | KCNK9 block conf inactive | Kir2-1 spec inactive | KCNK9 uninduced inactive
FC(F)(F)c1ccc(-c2nc(=S)[nH][nH]2)cc1	none | KCNK9 block conf inactive | Kir2-1 spec inactive | KCNK9 uninduced inactive
CC(C)CNC(=O)c1oc2ccccc2c1COc1ccccc1	none | KCNK9 block conf inactive | Kir2-1 spec inactive | KCNK9 uninduced inactive
CC(=O)Nc1ccc(N2C(=O)CSC2c2ccccc2[N+](=O)[O-])cc1 (stereo not drawn)	none
Cc1ccc(C(OCC(O)CN2CCCCC2)c2ccccc2)cc1 (stereo not drawn)	none
O=C(Nc1cc(Sc2nc3ccccc3s2)cc([N+](=O)[O-])c1)c1ccccc1F	KCNK9 inh -9 | KCNK9 block conf 32% | Kir2-1 spec inactive | KCNK9 uninduced 30%
O=C(Nc1nc(-c2ccccc2)cs1)c1cccc(S(=O)(=O)N2CCN(Cc3ccccc3)CC2)c1	none | KCNK9 block conf inactive | Kir2-1 spec inactive | KCNK9 uninduced inactive
NC(=O)c1ccc(Oc2ccc3c(c2)CCC3)c([N+](=O)[O-])c1	none | KCNK9 block conf inactive | Kir2-1 spec inactive | KCNK9 uninduced inactive
Fc1ccc(-[n+]2nc(Nc3ccccc3)sc2-c2c3ccccc3cc3ccccc23)cc1	KCNK9 inh -12, KCNQ1 block 11 | KCNK9 block conf 34% | Kir2-1 spec inactive | KCNK9 uninduced inactive
CCn1c(Cn2nnc(-c3ccccc3)n2)nnc1SCC(=O)Nc1cccc(C(C)=O)c1	none
C=CCNC(=O)N[C@@H](Cc1ccccc1)C(=O)OC	none
Cc1cc(NC(=NC2CC2)c2ccccc2F)n(-c2ccccc2)n1	none
CN1C(=O)[C@@H]2[C@H](C1=O)[C@@H]1C(=O)Nc3ccccc3C(=O)N1[C@@H]2c1cccc(Br)c1	none
Cc1ccc(-c2cc3ccccc3nc2N2CCOCC2)cc1	none | KCNK9 block conf inactive | Kir2-1 spec inactive | KCNK9 uninduced inactive
COc1c(C)cc(C(=O)C2CCCN(C(=O)c3cccc(F)c3)C2)cc1C (stereo not drawn)	none | KCNK9 block conf inactive | Kir2-1 spec inactive | KCNK9 uninduced inactive
Fc1cc(F)cc(NC(=S)N2CCC(c3ccccc3)C2)c1 (stereo not drawn)	none
O=C1NC(=S)SC1=Cc1ccccc1Cl	none (no result: KCNK9 inh, KCNQ1 pot, hERG protect, Kir21 block, KCNQ1 block)
COc1ccc(-c2nnc(NC(=O)c3ccc(S(=O)(=O)N4CCc5ccccc5C4)cc3)o2)cc1	none | KCNK9 block conf inactive | Kir2-1 spec inactive | KCNK9 uninduced inactive
COc1cccc(CN2CCN(Cc3cccc(Br)c3)CC2)c1OC	none | KCNK9 block conf inactive | Kir2-1 spec inactive | KCNK9 uninduced inactive
Cc1cc(NCCOCCO)n2c(nc3ccccc32)c1C#N	KCNK9 inh -13.9 | KCNK9 block conf 35.5% | Kir2-1 spec inactive | KCNK9 uninduced inactive
CCN1C(=O)/C(=C\c2ccncc2)SC1=Nc1ccc(C)c(C)c1	none | KCNK9 block conf inactive | Kir2-1 spec inactive | KCNK9 uninduced inactive
CN(CC(O)COc1ccccc1F)C1CCCCC1 (stereo not drawn)	none
